Results collected from several papers.
Protocols differ between the studies behind these lines.

SMILES	target or system	test	test system	setting	measurement	result
CC(C)(N)CNC(=O)O[C@H]1CCC[C@@]2(C1)OOC1(O2)C2CC3CC(C2)CC1C3 (some centres unmarked)	–	–	male CD-1 mouse, plasma	oral, 10 mg/kg	Cmax	191 ng/mL
COc1ccc([C@@]23Oc4cc(OC)cc(OC)c4[C@@]24N=C(C2CC2)N[C@@]4(O)[C@H](C(=O)N(C)OC)[C@H]3c2ccccc2)cc1	Vero	cell growth or viability, MTT	–	24 h	CC50	> 20 µM
COc1ccsc1CNCC[C@@]1(c2ccccn2)CCOC2(CCCC2)C1	–	–	human, plasma	intravenous, 3 mg, single dose, healthy volunteers, infusion	Vd	129 L
CNC(=O)c1ccc(-c2cnn3ccc(C(=O)N(C)c4ccc(Cl)c(C(=O)OC)c4)cc23)cc1	–	–	female C57BL/6 mouse, plasma	oral, 1 mg/kg/day	Cmax	0.1 ng/mL
CC(O)(CS(=O)(=O)c1ccc(F)cc1)C(=O)Nc1ccc(C#N)c(C(F)(F)F)c1 (centres unmarked)	Vero	cell growth or viability, resazurin	–	–	CC50	> 100 µM
NCCNC(=O)O[C@H]1CCC[C@@]2(C1)OOC1(O2)C2CC3CC(C2)CC1C3 (some centres unmarked)	–	–	male CD-1 mouse, plasma	oral, 10 mg/kg	Cmax	240 ng/mL
CNC(=O)c1ccc(-c2cnn3ccc(C(=O)N(C)c4ccc(Cl)c(C(=O)O)c4)cc23)cc1	–	–	female C57BL/6 mouse, plasma	oral, 3 mg/kg/day	Cmax	1 ng/mL
COCC1=N[C@@]2(O)[C@H](C(=O)N(C)OC)[C@@H](c3ccccc3)[C@]3(c4ccc(OC)cc4)Oc4cc(OC)cc(OC)c4[C@]23N1	Vero	cell growth or viability, MTT	–	24 h	CC50	> 20 µM
